A selection: hits, their analogues and other compounds. The true share with any hit is near 1.9%.
CHRM5 PAM: CHRM5 positive allosteric modulation; activation, % at 3 µM; 0.3% of 360,000 active; P08912; CHO-K1 hM5, Fluo-8 calcium, ACh EC20 PAM; 0% = ACh EC20, 100% = ACh EC100;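 active = activation above the run cutoff, the mean activation of all test compounds plus 3 SD, cut at about 18% in these data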
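system = human M5 receptor in CHO-K1 cells | reagent = EC20 acetylcholine as agonist stimulus | compound dosing = single-point, 3 µM nominal | incubation = Fluo-8 loading 80 min at 37 °C plus 30 min room temperature | detection = Fluo-8 calcium dye fluorescence, kinetic read | benchmarks = low control EC20 acetylcholine (0%), high control EC100 acetylcholine (100%)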
M5 ag: agonists of human muscarinic M5 receptor (CHRM5). 0.19% of 360,000 active. P08912. AID 624037. CHO-K1 hM5 cells, Fluo-8 calcium fluorescence; 0% DMSO wells, 100% maximal acetylcholine response. activation, % at 3 µM;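 active = activation above the run's mean over test compounds plus 3 SD, cut at about 23% in these data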;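 also: signal is peak over basal fluorescence ratio across the kinetic read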
CHRM5 antagonist: blocks acetylcholine activation of human M5 receptor | CHO-hM5 cells, Fluo-8 calcium fluorescence, ACh EC80 | inhibition, % at 3 µM | 0.59% of 360,000 active | AID 624040;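 active = inhibition above a per-plate cutoff, the mean of that plate's test compounds plus 3 SD, cut at about 27% in these data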;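 also: 0% = acetylcholine EC80 with DMSO and 100% = DMSO without agonist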
M4 ag: CHRM4 agonism in calcium assay. P08173. CHO-K1 hM4/Gqi5, Fluo-8 calcium fluorescence; vehicle 0%, full acetylcholine response 100%. activation, % at 3 µM. 0.14% of 360,000 active. AID 624127;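 active = activation above the run mean over all test wells plus 3 SD, cut at about 32% in these data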;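 also: peak over basal fluorescence ratio per well then scaled between controls; 0% = DMSO wells and 100% = acetylcholine at EC100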
Target sequence (P08173 whole entry, looked up): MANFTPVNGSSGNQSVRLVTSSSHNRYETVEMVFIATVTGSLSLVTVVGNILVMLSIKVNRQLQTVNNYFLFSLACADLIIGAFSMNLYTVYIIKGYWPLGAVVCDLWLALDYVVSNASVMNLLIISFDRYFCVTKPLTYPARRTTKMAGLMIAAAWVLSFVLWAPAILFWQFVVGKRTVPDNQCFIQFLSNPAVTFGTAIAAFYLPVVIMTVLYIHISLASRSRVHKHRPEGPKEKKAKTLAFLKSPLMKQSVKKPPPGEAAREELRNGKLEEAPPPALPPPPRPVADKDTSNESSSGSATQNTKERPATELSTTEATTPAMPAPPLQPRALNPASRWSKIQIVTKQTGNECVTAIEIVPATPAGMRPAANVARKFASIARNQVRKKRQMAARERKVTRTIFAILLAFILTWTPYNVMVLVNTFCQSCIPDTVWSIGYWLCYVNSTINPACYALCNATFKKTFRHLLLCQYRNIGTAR
M4 PAM: CHRM4 positive allosteric modulation | 0.4% of 360,000 active | AID 624126 | activation, % at 3 µM | CHO-K1 hM4/Gqi5, Fluo-8 calcium fluorescence, ACh EC20; 0% = ACh EC20, 100% = maximal ACh | P08173;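 active = activation above its plate's cutoff, the mean activation of sample wells plus 3 SD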
M4 antag: blocks acetylcholine activation of human M4 receptor; P08173; CHO-hM4 cells, ACh EC80, Fluo-8 calcium fluorescence; inhibition, % at 3 µM; 0.73% of 360,000 active; AID 624125;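 active = inhibition above its plate's cutoff, the mean inhibition of sample wells plus 3 SD, cut at about 27% in these data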;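 also: 0% = acetylcholine EC80 with DMSO and 100% = DMSO without agonist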
Starred values were filed as active, the others as inactive.

Screening CN(CC(=O)Nc1ccc2c(c1)OCCO2)Cc1nc2ccccc2c(=O)[nH]1 returned CHRM5 PAM 0, M5 ag 1, CHRM5 antagonist 0, M4 ag 1, M4 PAM -2 and M4 antag -8.
For N#Cc1ccccc1Cn1cc(/C=C/[N+](=O)[O-])c2ccccc21 the results were CHRM5 PAM -1, M5 ag 15, CHRM5 antagonist 50*, M4 ag 5, M4 PAM -13 and M4 antag 16.
CCCn1ncc(CN2CCCC(C(=O)c3cccc(OC(C)C)c3)C2)c1C (stereo not drawn) was read as CHRM5 PAM -25, M5 ag -19, CHRM5 antagonist 15, M4 ag 1, M4 PAM -51 and M4 antag 66*.
For Cc1nc2c(=O)n(C)c(=O)n(C)c2nc1Cl the results were CHRM5 PAM -12, M5 ag -3, CHRM5 antagonist 28*, M4 ag -2, M4 PAM -12 and M4 antag 25.
Screening Cc1nc(C(=O)NC2CCOCC2)sc1C1(C)CC(c2cccc([N+](=O)[O-])c2)=NO1 (stereo not drawn) returned CHRM5 PAM -3, M5 ag 13, CHRM5 antagonist 5, M4 ag 14, M4 PAM -3 and M4 antag 7.
COc1ccc(Cc2nnc(NC(=O)CSc3ccc(C)cc3)s2)cc1OC was read as CHRM5 PAM -5, M5 ag 74*, CHRM5 antagonist -3, M4 ag 95*, M4 PAM 1 and M4 antag -6.
Screening O=C(Nc1ccc2c(c1)OCO2)c1ccc2sc([C@H]3C[C@H](O)[C@@H](CO)O3)nc2c1 returned CHRM5 PAM -2, M5 ag 0, CHRM5 antagonist -4, M4 ag 1, M4 PAM 16* and M4 antag -19.
`COc1cccc(OC)c1C(=O)Nc1cccc(S(=O)(=O)Nc2ccccc2Cl)c1` gave CHRM5 PAM 6, M5 ag 0, CHRM5 antagonist 2, M4 ag 3, M4 PAM 5 and M4 antag -13.
`CCCCn1c(N)c(N(CC(C)C)C(=O)c2cc(S(=O)(=O)N3CCOCC3)ccc2Cl)c(=O)[nH]c1=O` gave CHRM5 PAM -3, M5 ag -1, CHRM5 antagonist 6, M4 ag 0, M4 PAM 6 and M4 antag -4.
Screening CCn1c(=NC(=O)C2COc3ccccc3O2)sc2c(OC)ccc(OC)c21 (stereo not drawn) returned CHRM5 PAM -3, M5 ag -2, CHRM5 antagonist 5, M4 ag -2, M4 PAM -21 and M4 antag 36*.
CCc1ccc(OCc2ccc(C(=O)OC)o2)cc1 was read as CHRM5 PAM -1, M5 ag -4, CHRM5 antagonist 8, M4 ag -1, M4 PAM -1 and M4 antag -8.
Screening COc1ccc(Cl)cc1-c1cc(C(=O)Nc2ccc(C(C)(C)C)cc2)[nH]n1 returned CHRM5 PAM 0, M5 ag 6, CHRM5 antagonist -1, M4 ag -1, M4 PAM -1 and M4 antag -6.
`CCn1c(C)c(C(C)=O)c(N2CCN(c3ccccc3)CC2)nc1=S` gave CHRM5 PAM -5, M5 ag -8, CHRM5 antagonist -6, M4 ag 0, M4 PAM -8 and M4 antag 2.
Screening COc1ccc(NC(=O)c2ccc(-c3c(C)noc3C)c3ccoc23)cc1 returned CHRM5 PAM -5, M5 ag 0, CHRM5 antagonist 1, M4 ag 12, M4 PAM -4 and M4 antag -6.
Screening Cn1c(=O)c2c(nc(SCCN3CCCCC3)n2Cc2ccccc2)n(C)c1=O returned CHRM5 PAM -7, M5 ag -7, CHRM5 antagonist 5, M4 ag -1, M4 PAM -20 and M4 antag 28*.
Screening CO/N=C/c1ccc(N2CCN(C(=O)c3ccc(F)cc3)CC2)c([N+](=O)[O-])c1 returned CHRM5 PAM -11, M5 ag 10, CHRM5 antagonist 7, M4 ag 24, M4 PAM 57* and M4 antag 56*.
For O=C(NCCc1cn2ccccc2n1)c1cc(COc2ccc3ncccc3c2)on1 the results were CHRM5 PAM -32, M5 ag 6, CHRM5 antagonist 33*, M4 ag 31, M4 PAM -28 and M4 antag 36*.
`CCOC(=O)c1c(-c2ccc(C)o2)csc1NC(=O)CSc1nnnn1-c1ccccc1` gave CHRM5 PAM -5, M5 ag 0, CHRM5 antagonist 7, M4 ag 9, M4 PAM -8 and M4 antag 30*.
For CC(=O)OC1CCC2C3CCc4cc(OP(=O)(N5CC5)N5CC5)ccc4C3CCC12C (stereo not drawn) the results were CHRM5 PAM 0, M5 ag 0, CHRM5 antagonist 8, M4 ag 1, M4 PAM -3 and M4 antag 3.
`CC(=O)N1c2ccc(S(=O)(=O)N3CCC(C(=O)N4CCC(C)CC4)CC3)cc2CC1C` (stereo not drawn) gave CHRM5 PAM 0, M5 ag -2, CHRM5 antagonist 3, M4 ag 2, M4 PAM 0 and M4 antag 0.
`Cc1c(C)c2cc(Cl)c(O)c(CN3CCCC(C)C3)c2oc1=O` (stereo not drawn) gave CHRM5 PAM 1, M5 ag -7, CHRM5 antagonist 0, M4 ag -1, M4 PAM -20 and M4 antag 28*.
CC1CC(C)CN(C(=O)c2cc(-c3ccncc3)nc3ccccc23)C1 (stereo not drawn) was read as CHRM5 PAM 3, M5 ag -4, CHRM5 antagonist 1, M4 ag 2, M4 PAM 6 and M4 antag 2.
COc1ccc(Oc2nnc(-c3ccccc3)cc2C#N)cc1 was read as CHRM5 PAM 10, M5 ag -2, CHRM5 antagonist 0, M4 ag 1, M4 PAM 27* and M4 antag 0.
For S=C(NCc1ccc(Cl)cc1)Nc1ccccc1 the results were CHRM5 PAM -4, M5 ag 2, CHRM5 antagonist 10, M4 ag 11, M4 PAM -5 and M4 antag -9.
For Cc1ccc(S(=O)(=O)N2CCC(C(=O)N3Cc4ccccc4C3)CC2)cc1 the results were CHRM5 PAM 19*, M5 ag -5, CHRM5 antagonist -10, M4 ag 3, M4 PAM 22* and M4 antag -10.
`COc1ccccc1CCNC(=O)CSc1nc(=O)[nH]c2c1CCC2` gave CHRM5 PAM 5, M5 ag -4, CHRM5 antagonist -1, M4 ag 1, M4 PAM 5 and M4 antag -4.
For COc1cccc(CNS(=O)(=O)c2ccc3c(c2)N(C(C)=O)CCO3)c1 the results were CHRM5 PAM -8, M5 ag -2, CHRM5 antagonist 16, M4 ag 2, M4 PAM -3 and M4 antag -2.
